Results taken from ChEMBL document CHEMBL1629431, “Synthesis and antitumor activity of some 2, 3-disubstituted quinazolin-4(3H)-ones and 4, 6- disubstituted- 1, 2, 3, 4-tetrahydroquinazolin-2H-ones” (2010).

Legend:
Format in all cases: functional
[1] = tested on: A549; assay: Growth inhibition of human A549 cells at 10 uM after 48 hrs by coulter counter method; settings: A549, 48 h, read-out: GI
Method in brief: (§1)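 Single high-dose NCI 60-cell-line panel screen across nine tumor subpanels. Test solutions (0.2 mL) were added in duplicate to wells holding 1.8 mL of culture at 6 × 10⁴ cells/mL. Controls got PBS and DMSO at identical dilutions. Incubation was 48 h at 37 °C in humidified 5% CO₂. Cells were diluted 10-fold in saline, Coulter-counted and dilution-corrected. Results were expressed as percent growth inhibition versus control.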

[2] = tested on: SK-MEL-2; assay: Growth inhibition of human SK-MEL-2 cells at 10 uM after 48 hrs by coulter counter method; settings: SK-MEL-2, 48 h, read-out: GI; method in brief: as §1
[3] = tested on: NCI-H23; assay: Growth inhibition of human NCI-H23 cells at 10 uM after 48 hrs by coulter counter method; settings: NCI-H23, 48 h, read-out: GI; method in brief: as §1
[4] = tested on: SR; assay: Growth inhibition of human SR cells at 10 uM after 48 hrs by coulter counter method; settings: read-out: GI; method in brief: as §1
[5] = tested on: MDA-MB-231; assay: Growth inhibition of human MDA-MB-231 cells at 10 uM after 48 hrs by coulter counter method; settings: MDA-MB-231, 48 h, read-out: GI; method in brief: as §1
[6] = tested on: COLO 205; assay: Growth inhibition of human COLO205 cells at 10 uM after 48 hrs by coulter counter method; settings: COLO 205, 48 h, read-out: GI; method in brief: as §1
[7] = tested on: SK-OV-3; assay: Growth inhibition of human SKOV3 cells at 10 uM after 48 hrs by coulter counter method; settings: SK-OV-3, 48 h, read-out: GI; method in brief: as §1
[8] = tested on: OVCAR-4; assay: Growth inhibition of human OVCAR4 cells at 10 uM after 48 hrs by coulter counter method; settings: OVCAR-4, 48 h, read-out: GI; method in brief: as §1
[9] = tested on: HL-60(TB); assay: Growth inhibition of human HL-60(TB) cells at 10 uM after 48 hrs by coulter counter method; settings: HL-60, 48 h, read-out: GI
Method in brief: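 Part of the NCI 60-cell-line single-high-dose panel. Cells were seeded at 6 × 10⁴ cells/mL with test solution in duplicate wells, alongside PBS/DMSO controls at identical dilutions. Plates were held 48 h at 37 °C in a humidified 5% CO₂ incubator. Cells were then diluted 10-fold in saline and counted by Coulter counter, with counts corrected for dilution. Results are percent growth of treated cells, reported as GI %.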

[10] = tested on: CCRF-CEM; assay: Growth inhibition of human CCRF-CEM cells at 10 uM after 48 hrs by coulter counter method; settings: read-out: GI; method in brief: as §1
[11] = tested on: KM12; assay: Growth inhibition of human KM12 cells at 10 uM after 48 hrs by coulter counter method; settings: KM12, 48 h, read-out: GI; method in brief: as §1
[12] = tested on: 786-0; assay: Growth inhibition of human 786-0 cells at 10 uM after 48 hrs by coulter counter method; settings: 786-0, 48 h, read-out: GI; method in brief: as §1
[13] = tested on: CAKI-1; assay: Growth inhibition of human Caki1 cells at 10 uM after 48 hrs by coulter counter method; settings: CAKI-1, 48 h, read-out: GI; method in brief: as §1
[14] = tested on: K562; assay: Growth inhibition of human K562 cells at 10 uM after 48 hrs by coulter counter method; settings: K562, 48 h, read-out: GI; method in brief: as §1
[15] = tested on: U-251; assay: Growth inhibition of human U251 cells at 10 uM after 48 hrs by coulter counter method; settings: U-251, 48 h, read-out: GI; method in brief: as §1
[16] = tested on: IGROV-1; assay: Growth inhibition of human IGROV1 cells at 10 uM after 48 hrs by coulter counter method; settings: IGROV-1, 48 h, read-out: GI; method in brief: as §1
[17] = tested on: MOLT-4; assay: Growth inhibition of human MOLT4 cells at 10 uM after 48 hrs by coulter counter method; settings: MOLT-4, 48 h, read-out: GI; method in brief: as §1
[18] = tested on: UO-31; assay: Growth inhibition of human UO31 cells at 10 uM after 48 hrs by coulter counter method; settings: UO-31, 48 h, read-out: GI; method in brief: as §1
[19] = Growth inhibition of human Hs 578T cells at 10 uM after 48 hrs by coulter counter method; settings: read-out: GI; method in brief: as §1
[20] = tested on: SN12C; assay: Growth inhibition of human SN12C cells at 10 uM after 48 hrs by coulter counter method; settings: read-out: GI; method in brief: as §1
[21] = tested on: SNB-75; assay: Growth inhibition of human SNB75 cells at 10 uM after 48 hrs by coulter counter method; settings: SNB-75, 48 h, read-out: GI; method in brief: as §1
[22] = tested on: SF-539; assay: Growth inhibition of human SF539 cells at 10 uM after 48 hrs by coulter counter method; settings: SF-539, 48 h, read-out: GI; method in brief: as §1
[23] = tested on: M14; assay: Growth inhibition of human M14 cells at 10 uM after 48 hrs by coulter counter method; settings: M14, 48 h, read-out: GI; method in brief: as §1
[24] = tested on: MCF7; assay: Growth inhibition of human MCF7 cells at 10 uM after 48 hrs by coulter counter method; settings: MCF7, 48 h, read-out: GI; method in brief: as §1
[25] = tested on: UACC-62; assay: Growth inhibition of human UACC62 cells at 10 uM after 48 hrs by coulter counter method; settings: UACC-62, 48 h, read-out: GI; method in brief: as §1
[26] = tested on: SK-MEL-28; assay: Growth inhibition of human SK-MEL-28 cells at 10 uM after 48 hrs by coulter counter method; settings: SK-MEL-28, 48 h, read-out: GI; method in brief: as §1
[27] = tested on: HCT-116; assay: Growth inhibition of human HCT116 cells at 10 uM after 48 hrs by coulter counter method; settings: HCT-116, 48 h, read-out: GI; method in brief: as §1
[28] = tested on: NCI-H522; assay: Growth inhibition of human NCI-H522 cells at 10 uM after 48 hrs by coulter counter method; settings: NCI-H522, 48 h, read-out: GI; method in brief: as §1
[29] = tested on: T47D; assay: Growth inhibition of human T47D cells at 10 uM after 48 hrs by coulter counter method; settings: read-out: GI; method in brief: as §1
[30] = tested on: HOP-92; assay: Growth inhibition of human HOP92 cells at 10 uM after 48 hrs by coulter counter method; settings: HOP-92, 48 h, read-out: GI; method in brief: as §1
[31] = tested on: MDA-MB-468; assay: Growth inhibition of human MDA-MB-468 cells at 10 uM after 48 hrs by coulter counter method; settings: MDA-MB-468, 48 h, read-out: GI; method in brief: as §1
[32] = tested on: NCI-H226; assay: Growth inhibition of human NCI-H226 cells at 10 uM after 48 hrs by coulter counter method; settings: NCI-H226, 48 h, read-out: GI; method in brief: as §1
[33] = tested on: SF-268; assay: Growth inhibition of human SF268 cells at 10 uM after 48 hrs by coulter counter method; settings: SF-268, 48 h, read-out: GI; method in brief: as §1
[34] = tested on: PC-3; assay: Growth inhibition of human PC3 cells at 10 uM after 48 hrs by coulter counter method; settings: PC-3, 48 h, read-out: GI; method in brief: as §1

Row | Structure (SMILES) | inhibition of growth at 10 µM [2] [%] | inhibition of growth at 10 µM [3] [%] | inhibition of growth at 10 µM [4] [%] | inhibition of growth at 10 µM [5] [%] | inhibition of growth at 10 µM [6] [%] | inhibition of growth at 10 µM [7] [%] | inhibition of growth at 10 µM [8] [%] | inhibition of growth at 10 µM [9] [%] | inhibition of growth at 10 µM [10] [%] | inhibition of growth at 10 µM [11] [%] | inhibition of growth at 10 µM [12] [%] | inhibition of growth at 10 µM [15] [%] | inhibition of growth at 10 µM [16] [%] | inhibition of growth at 10 µM [17] [%] | inhibition of growth at 10 µM [18] [%] | inhibition of growth at 10 µM [19] [%] | inhibition of growth at 10 µM [20] [%] | inhibition of growth at 10 µM [21] [%] | inhibition of growth at 10 µM [22] [%] | inhibition of growth at 10 µM [23] [%] | other results
1 | O=C(CSc1nc2ccccc2c(=O)n1-c1ccc(Cl)cc1)c1ccc(Cl)cc1 | 30 | 30 | 30 | 30 | 30 | 30 | 30 | 30 | 30 | 30 | 30 | 30 | 43.7 | 30 | 30 | 30 | 30 | 30 | 30 | 30 | inhibition of growth at 10 µM [1]: 30%; inhibition of growth at 10 µM [13]: 30%; inhibition of growth at 10 µM [14]: 30%; inhibition of growth at 10 µM [24]: 30%; inhibition of growth at 10 µM [25]: 30%; inhibition of growth at 10 µM [26]: 30%; inhibition of growth at 10 µM [27]: 30%; inhibition of growth at 10 µM [28]: 52.6%; inhibition of growth at 10 µM [29]: 30%; inhibition of growth at 10 µM [30]: 30%; inhibition of growth at 10 µM [31]: 30%; inhibition of growth at 10 µM [32]: 30%; inhibition of growth at 10 µM [33]: 30%
2 | COc1ccc(-n2c(SCC(=O)c3ccc(Cl)cc3)nc3ccccc3c2=O)cc1 | 30 | 41.1 | 30 | 33.3 | 53.1 | 31.9 | 32.1 | 33.3 | 30 | 41.8 | 31.1 | 31.6 | 45.7 | 30 | 30 | 80.6 | 32.5 | 47.4 | 68.6 | 30 | inhibition of growth at 10 µM [34]: 55.3%; inhibition of growth at 10 µM [24]: 34.3%; inhibition of growth at 10 µM [25]: 76.7%; inhibition of growth at 10 µM [26]: 30%; inhibition of growth at 10 µM [27]: 54.6%; inhibition of growth at 10 µM [28]: 23%; inhibition of growth at 10 µM [29]: 30%; inhibition of growth at 10 µM [31]: 41.4%; inhibition of growth at 10 µM [32]: 75.6%; inhibition of growth at 10 µM [33]: 49%
3 | CCn1c(SCC(=O)c2ccc(OC)cc2)nc2ccccc2c1=O | 30 | 30 | 30 | 30 | 30 | 30 | 30 | 30 | 30 | 30 | 30 | 30 | 30 | 30 | 31.6 | 30 | 30 | 30 | 30 | 30 | inhibition of growth at 10 µM [1]: 30%; inhibition of growth at 10 µM [13]: 30%; inhibition of growth at 10 µM [34]: 30%; inhibition of growth at 10 µM [24]: 30%; inhibition of growth at 10 µM [25]: 30%; inhibition of growth at 10 µM [26]: 30%; inhibition of growth at 10 µM [27]: 30%; inhibition of growth at 10 µM [28]: < 30%; inhibition of growth at 10 µM [29]: 30%; inhibition of growth at 10 µM [30]: 30%; inhibition of growth at 10 µM [31]: 30%; inhibition of growth at 10 µM [32]: 30%; inhibition of growth at 10 µM [33]: 30%
4 | COc1ccc(-c2nnc(Nc3nc4ccccc4c(=O)n3-c3ccccc3)s2)cc1 | 30 | 30 | 30 | 30 | 58.9 | 30 | 30 | 30 | 30 | 30 | 30 | 30 | 30 | 30 | 30 | 30 | 30 | 30 | 30 | 30 | inhibition of growth at 10 µM [1]: 30%; inhibition of growth at 10 µM [13]: 30%; inhibition of growth at 10 µM [14]: 30%; inhibition of growth at 10 µM [34]: 30%; inhibition of growth at 10 µM [24]: 30%; inhibition of growth at 10 µM [25]: 30%; inhibition of growth at 10 µM [26]: 30%; inhibition of growth at 10 µM [27]: 30%; inhibition of growth at 10 µM [28]: 30%; inhibition of growth at 10 µM [29]: 30%; inhibition of growth at 10 µM [30]: 30%; inhibition of growth at 10 µM [31]: 30%; inhibition of growth at 10 µM [32]: 30%; inhibition of growth at 10 µM [33]: 30%
